Measurements as given in ChEMBL document CHEMBL2169747, “Synthesis and biological properties of highly sequence-specific-alkylating N-methylpyrrole-N-methylimidazole polyamide conjugates” (J Med Chem, 2012).

Assays:
Type in all cases: functional
A549 [1] = experiment: Downregulation of Q9Y6Z5 gene expression in human A549 cells at 26 nM after 12 hrs by microarray analysis relative to control
Outline: (§1)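 A549 cells (RPMI-1640, 10% heat-inactivated FBS, penicillin/streptomycin, 37 °C, 5% CO2) seeded at 4 × 10^5 per 60 mm dish. Exposed 12 h to conjugate at 21, 26, 34 or 100 nM in medium with 0.1% DMSO, against 0.1% DMSO control. Whole-genome (~25 000 genes) expression profiled by microarray.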

A549 [2] = experiment: Downregulation of HIST1H2AC gene expression in human A549 cells at 26 nM after 12 hrs by microarray analysis relative to control
Outline: (§2)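 A549 cells, 4 × 10^5 per 60 mm dish, were exposed to conjugate for 12 h in medium with 0.1% DMSO; vehicle control was 0.1% DMSO. Whole human genome (~25 000 genes) expression was profiled by microarray and expression compared with the control.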

A549 [3] = experiment: Downregulation of ACTG gene expression in human A549 cells at 26 nM after 12 hrs by microarray analysis relative to control; outline: as §2
A549 [4] = experiment: Downregulation of PTPRK gene expression in human A549 cells at 26 nM after 12 hrs by microarray analysis relative to control; outline: as §1
A549 [5] = experiment: Upregulation of BTG2 gene expression in human A549 cells at 26 nM after 12 hrs by microarray analysis relative to control
Outline: (§3)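 4 ×10^5 A549 cells seeded per 60 mm dish and treated 12 h with conjugate (21, 26, 34 or 100 nM) in medium; control medium contained 0.1% DMSO, with conjugates added as 0.1% DMSO solutions. Whole human genome (~25 000 genes) expression profiled by microarray against the DMSO control. A549 culture: RPMI-1640 with 10% heat-inactivated FBS, penicillin/streptomycin, 37 °C, 5% CO2.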

A549 [6] = experiment: Downregulation of CTTNBP2 gene expression in human A549 cells at 26 nM after 12 hrs by microarray analysis relative to control; outline: as §2
A549 [7] = experiment: Downregulation of Q8N570 gene expression in human A549 cells at 26 nM after 12 hrs by microarray analysis relative to control; outline: as §1
A549 [8] = experiment: Downregulation of XP_375606.2 gene expression in human A549 cells at 26 nM after 12 hrs by microarray analysis relative to control; outline: as §1
A549 [9] = experiment: Upregulation of CDKN1A gene expression in human A549 cells at 26 nM after 12 hrs by microarray analysis relative to control; outline: as §3
A549 [10] = experiment: Downregulation of ADH1A gene expression in human A549 cells at 26 nM after 12 hrs by microarray analysis relative to control; outline: as §2
A549 [11] = experiment: Downregulation of TNIK gene expression in human A549 cells at 26 nM after 12 hrs by microarray analysis relative to control; outline: as §1
A549 [12] = experiment: Downregulation of SEMA3E gene expression in human A549 cells at 26 nM after 12 hrs by microarray analysis relative to control; outline: as §1
A549 [13] = experiment: Downregulation of NBEA gene expression in human A549 cells at 26 nM after 12 hrs by microarray analysis relative to control; outline: as §2
A549 [14] = experiment: Upregulation of MDM2 gene expression in human A549 cells at 26 nM after 12 hrs by microarray analysis relative to control; outline: as §3
A549 [15] = experiment: Downregulation of Q5WOV6 gene expression in human A549 cells at 26 nM after 12 hrs by microarray analysis relative to control; outline: as §1
A549 [16] = experiment: Upregulation of PPM1D gene expression in human A549 cells at 26 nM after 12 hrs by microarray analysis relative to control; outline: as §3
A549 [17] = experiment: Downregulation of DPYD gene expression in human A549 cells at 26 nM after 12 hrs by microarray analysis relative to control; outline: as §2
A549 [18] = experiment: Upregulation of MDM2 gene expression in human A549 cells at 34 nM after 12 hrs by microarray analysis relative to control; outline: as §3
A549 [19] = experiment: Downregulation of ZNF407 gene expression in human A549 cells at 34 nM after 12 hrs by microarray analysis relative to control; outline: as §1
A549 [20] = experiment: Downregulation of ZNF291 gene expression in human A549 cells at 34 nM after 12 hrs by microarray analysis relative to control; outline: as §1
A549 [21] = experiment: Downregulation of NBEA gene expression in human A549 cells at 34 nM after 12 hrs by microarray analysis relative to control; outline: as §2
A549 [22] = experiment: Downregulation of Q8NBA2 gene expression in human A549 cells at 34 nM after 12 hrs by microarray analysis relative to control; outline: as §1
A549 [23] = experiment: Upregulation of BBC3 gene expression in human A549 cells at 34 nM after 12 hrs by microarray analysis relative to control; outline: as §1
A549 [24] = experiment: Downregulation of GPX6 gene expression in human A549 cells at 34 nM after 12 hrs by microarray analysis relative to control; outline: as §2
A549 [25] = experiment: Downregulation of ACTG gene expression in human A549 cells at 34 nM after 12 hrs by microarray analysis relative to control; outline: as §2
A549 [26] = experiment: Upregulation of CDKN1A gene expression in human A549 cells at 34 nM after 12 hrs by microarray analysis relative to control; outline: as §3
A549 [27] = experiment: Downregulation of Q9P223 gene expression in human A549 cells at 34 nM after 12 hrs by microarray analysis relative to control; outline: as §1
A549 [28] = experiment: Downregulation of SMYD3 gene expression in human A549 cells at 34 nM after 12 hrs by microarray analysis relative to control; outline: as §1
A549 [29] = experiment: Downregulation of NP_001027.2 gene expression in human A549 cells at 34 nM after 12 hrs by microarray analysis relative to control; outline: as §2
A549 [30] = experiment: Upregulation of GLS2 gene expression in human A549 cells at 34 nM after 12 hrs by microarray analysis relative to control; outline: as §3
A549 [31] = experiment: Upregulation of KRTHA4 gene expression in human A549 cells at 34 nM after 12 hrs by microarray analysis relative to control; outline: as §3
A549 [32] = experiment: Upregulation of NP_997213.1 gene expression in human A549 cells at 34 nM after 12 hrs by microarray analysis relative to control; outline: as §3
A549 [33] = experiment: Downregulation of HIST1H2AC gene expression in human A549 cells at 34 nM after 12 hrs by microarray analysis relative to control; outline: as §2
A549 [34] = experiment: Downregulation of DPYD gene expression in human A549 cells at 34 nM after 12 hrs by microarray analysis relative to control; outline: as §2
A549 [35] = experiment: Downregulation of OR1C1 gene expression in human A549 cells at 34 nM after 12 hrs by microarray analysis relative to control; outline: as §1
A549 [36] = experiment: Upregulation of GADD45A gene expression in human A549 cells at 34 nM after 12 hrs by microarray analysis relative to control; outline: as §3
A549 [37] = experiment: Upregulation of HES2 gene expression in human A549 cells at 34 nM after 12 hrs by microarray analysis relative to control; outline: as §3
A549 [38] = experiment: Downregulation of SUPT3H gene expression in human A549 cells at 34 nM after 12 hrs by microarray analysis relative to control; outline: as §1

CC(=O)Nc1cn(C)c(C(=O)Nc2cc(C(=O)Nc3cc(C(=O)NCCC(=O)Nc4cc(C(=O)NCCCC(=O)Nc5cc(C(=O)NCCC(=O)Nc6cn(C)c(C(=O)Nc7ccc8[nH]c(C(=O)N9CC(CCl)c%10c9cc(O)c9ccccc%109)cc8c7)n6)n(C)c5)n(C)c4)n(C)c3)n(C)c2)n1 (racemic)
fold change (FC) (A549 [1]): 0.356 | fold change (FC) (A549 [2]): 0.362 | fold change (FC) (A549 [3]): 0.311 | fold change (FC) (A549 [4]): 0.257 | fold change (FC) (A549 [5]): 10.1 | fold change (FC) (A549 [6]): 0.36 | fold change (FC) (A549 [7]): 0.283 | fold change (FC) (A549 [8]): 0.35 | fold change (FC) (A549 [9]): 8.2 | fold change (FC) (A549 [10]): 0.317 | fold change (FC) (A549 [11]): 0.312 | fold change (FC) (A549 [12]): 0.353 | fold change (FC) (A549 [13]): 0.339 | fold change (FC) (A549 [14]): 8.1 | fold change (FC) (A549 [15]): 0.324 | fold change (FC) (A549 [16]): 5.7 | fold change (FC) (A549 [17]): 0.115

CC(=O)Nc1cn(C)c(C(=O)Nc2cn(C)c(C(=O)Nc3cc(C(=O)NCCC(=O)Nc4cc(C(=O)NCCCC(=O)Nc5cn(C)c(C(=O)NCCC(=O)Nc6cn(C)c(C(=O)Nc7ccc8[nH]c(C(=O)N9CC(CCl)c%10c9cc(O)c9ccccc%109)cc8c7)n6)n5)n(C)c4)n(C)c3)n2)n1 (racemic)
fold change (FC) (A549 [18]): 8.9 | fold change (FC) (A549 [19]): 0.241 | fold change (FC) (A549 [20]): 0.311 | fold change (FC) (A549 [21]): 0.152 | fold change (FC) (A549 [22]): 0.276 | fold change (FC) (A549 [23]): 8.5 | fold change (FC) (A549 [24]): 0.322 | fold change (FC) (A549 [25]): 0.307 | fold change (FC) (A549 [26]): 7.8 | fold change (FC) (A549 [27]): 0.258 | fold change (FC) (A549 [28]): 0.291 | fold change (FC) (A549 [29]): 0.313 | fold change (FC) (A549 [30]): 6.7 | fold change (FC) (A549 [31]): 6.1 | fold change (FC) (A549 [32]): 6 | fold change (FC) (A549 [33]): 0.329 | fold change (FC) (A549 [34]): 0.103 | fold change (FC) (A549 [35]): 0.324 | fold change (FC) (A549 [36]): 5.9 | fold change (FC) (A549 [37]): 8.2 | fold change (FC) (A549 [38]): 0.231
